Assay results from ChEMBL document CHEMBL1240344, “Phage-encoded combinatorial chemical libraries based on bicyclic peptides” (Nat Chem Biol, 2009).
Values belong to the compound of their own block, whether it stands above or below them. Calls of active or inactive are those of the source. The calls are words filed in the database; no cut-off is given here. Starred links: 1 amine or outer side, 2 acyl side, 3 side chain; linkers in the order of their positions; H or OH if unused. Positions of bridges follow the written chain, without caps; N, C: chain ends. Residues, ends and D or L forms follow the SMILES beside them. TBMB = c1c(C[*:1])cc(C[*:3])cc1C[*:2]

Columns and labels:
[1] = target: T1, Prostate-specific antigen (Homo sapiens, UniProt P07288); assay: Binding affinity to prostate specific antigen
T1 sequence (P07288 whole entry): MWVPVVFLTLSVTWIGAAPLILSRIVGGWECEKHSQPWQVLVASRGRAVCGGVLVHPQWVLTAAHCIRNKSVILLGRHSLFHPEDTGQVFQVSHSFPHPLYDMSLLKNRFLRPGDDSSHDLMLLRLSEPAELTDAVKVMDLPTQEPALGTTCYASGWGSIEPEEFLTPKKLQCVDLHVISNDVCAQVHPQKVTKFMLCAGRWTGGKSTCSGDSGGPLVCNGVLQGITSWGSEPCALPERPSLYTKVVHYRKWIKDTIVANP

[2] = target: Receptor tyrosine-protein kinase erbB-2 (Homo sapiens, UniProt P04626); assay: Binding affinity to ErbB-2
Sequence of Receptor tyrosine-protein kinase erbB-2 (P04626 whole entry): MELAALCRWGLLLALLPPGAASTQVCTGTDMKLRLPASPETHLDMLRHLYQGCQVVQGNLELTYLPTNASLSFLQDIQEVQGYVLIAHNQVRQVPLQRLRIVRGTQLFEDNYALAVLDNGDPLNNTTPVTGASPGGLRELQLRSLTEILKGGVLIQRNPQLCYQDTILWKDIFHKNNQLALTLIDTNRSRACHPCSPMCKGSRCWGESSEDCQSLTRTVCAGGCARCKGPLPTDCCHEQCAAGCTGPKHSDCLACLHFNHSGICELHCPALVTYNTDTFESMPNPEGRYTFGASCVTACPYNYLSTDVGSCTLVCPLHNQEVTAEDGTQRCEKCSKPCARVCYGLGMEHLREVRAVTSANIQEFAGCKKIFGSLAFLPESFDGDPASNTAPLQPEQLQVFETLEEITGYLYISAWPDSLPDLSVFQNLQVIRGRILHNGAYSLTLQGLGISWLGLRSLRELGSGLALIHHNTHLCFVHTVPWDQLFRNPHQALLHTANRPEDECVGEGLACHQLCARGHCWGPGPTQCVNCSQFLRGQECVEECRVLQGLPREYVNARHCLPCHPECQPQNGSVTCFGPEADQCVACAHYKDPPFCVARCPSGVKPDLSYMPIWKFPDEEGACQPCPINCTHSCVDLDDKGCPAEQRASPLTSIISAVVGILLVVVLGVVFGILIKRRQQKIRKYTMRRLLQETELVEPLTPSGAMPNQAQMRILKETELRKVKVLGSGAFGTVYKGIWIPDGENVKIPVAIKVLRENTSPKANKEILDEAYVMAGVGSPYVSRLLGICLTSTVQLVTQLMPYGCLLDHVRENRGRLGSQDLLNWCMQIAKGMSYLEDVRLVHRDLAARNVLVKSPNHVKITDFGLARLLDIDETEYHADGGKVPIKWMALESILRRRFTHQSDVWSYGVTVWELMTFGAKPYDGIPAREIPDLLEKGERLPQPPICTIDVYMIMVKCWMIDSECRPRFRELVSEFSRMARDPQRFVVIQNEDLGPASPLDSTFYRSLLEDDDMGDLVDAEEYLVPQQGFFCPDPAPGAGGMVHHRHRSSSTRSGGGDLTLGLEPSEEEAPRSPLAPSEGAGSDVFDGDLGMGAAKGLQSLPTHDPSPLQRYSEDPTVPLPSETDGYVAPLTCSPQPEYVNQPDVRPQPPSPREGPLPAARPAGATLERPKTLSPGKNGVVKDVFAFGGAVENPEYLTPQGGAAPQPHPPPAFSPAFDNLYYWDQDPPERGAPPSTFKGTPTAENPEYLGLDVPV

[3] = Chemical stability of compound assessed as drug cleavage in presence of plasma kallikrein after 24 hrs at 37 degC by mass spectrometric analysis; assay type: physicochemical; conditions: read-out: Activity
Outline: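 The peptide was incubated with human plasma kallikrein. Cleavage was detected by mass spectrometry as an 18 Da mass gain, and the cleaved fraction was estimated.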

Plasma kallikrein = Plasma kallikrein (Homo sapiens, UniProt P03952); assay: Inhibition of kallikrein-mediated intrinsic coagulation pathway in human plasma assessed as reduction in factor 12a generation at 160 nM by colorimetric assay; assay type: cell-free
Sequence of Plasma kallikrein (P03952 20-390 limits assumed): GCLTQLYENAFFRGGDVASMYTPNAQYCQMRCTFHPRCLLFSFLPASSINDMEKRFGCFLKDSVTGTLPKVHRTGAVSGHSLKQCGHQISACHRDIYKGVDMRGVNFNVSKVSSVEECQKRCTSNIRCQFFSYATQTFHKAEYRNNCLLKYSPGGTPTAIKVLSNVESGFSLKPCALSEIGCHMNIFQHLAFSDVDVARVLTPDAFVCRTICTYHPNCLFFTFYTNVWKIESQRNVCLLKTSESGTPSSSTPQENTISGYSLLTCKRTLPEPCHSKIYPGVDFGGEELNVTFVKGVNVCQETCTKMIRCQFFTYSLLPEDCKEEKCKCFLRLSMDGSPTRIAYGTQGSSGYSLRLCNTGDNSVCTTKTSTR
Sequence of Plasma kallikrein (P03952 391-638 limits assumed): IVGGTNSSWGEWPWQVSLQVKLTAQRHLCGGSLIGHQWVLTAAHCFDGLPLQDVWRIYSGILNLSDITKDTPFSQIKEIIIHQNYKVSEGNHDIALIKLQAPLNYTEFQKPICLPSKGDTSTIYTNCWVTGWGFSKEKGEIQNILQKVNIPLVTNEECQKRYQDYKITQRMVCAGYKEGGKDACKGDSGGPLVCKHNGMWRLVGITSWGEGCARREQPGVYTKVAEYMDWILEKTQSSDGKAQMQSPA
Outline: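 Human plasma was triggered with kaolin to start the intrinsic pathway. Factor XIIa activity was then read with a colorimetric substrate.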

[4] = Chemical stability assessed as compound cleavage in presence of Aeromonas proteolytica by mass spectrometric analysis; assay type: physicochemical
Outline: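 The kallikrein-cleaved peptide was incubated with leucyl aminopeptidase from Aeromonas proteolytica. The products were analysed by mass spectrometry to locate the cleavage site.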

[5] = target: T2, Deoxyribonuclease-2-alpha (Homo sapiens, UniProt O00115); assay: Binding affinity to Dnase 2
T2 sequence (O00115 whole entry): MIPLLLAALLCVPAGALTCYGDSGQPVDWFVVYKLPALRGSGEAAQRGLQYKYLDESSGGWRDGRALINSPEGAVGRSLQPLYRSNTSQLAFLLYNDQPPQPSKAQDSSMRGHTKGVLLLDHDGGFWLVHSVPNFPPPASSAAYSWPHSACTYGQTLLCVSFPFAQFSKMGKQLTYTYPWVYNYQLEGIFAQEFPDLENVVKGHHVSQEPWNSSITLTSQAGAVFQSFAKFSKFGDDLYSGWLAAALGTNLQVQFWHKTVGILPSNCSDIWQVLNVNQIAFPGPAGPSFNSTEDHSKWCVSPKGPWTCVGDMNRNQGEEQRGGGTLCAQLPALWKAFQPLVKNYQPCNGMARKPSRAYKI

Kallikrein-2 = target: T3, Kallikrein-2 (Homo sapiens, UniProt P20151); assay: Binding affinity to human kallikrein 2
T3 sequence (P20151 whole entry): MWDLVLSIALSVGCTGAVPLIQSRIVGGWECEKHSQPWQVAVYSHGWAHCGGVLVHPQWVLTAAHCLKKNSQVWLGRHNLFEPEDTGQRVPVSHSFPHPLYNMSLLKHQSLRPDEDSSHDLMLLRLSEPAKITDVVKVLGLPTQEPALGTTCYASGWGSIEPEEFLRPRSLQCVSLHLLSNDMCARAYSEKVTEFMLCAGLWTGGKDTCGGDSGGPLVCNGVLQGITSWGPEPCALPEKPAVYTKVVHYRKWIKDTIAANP

[6] = target: Angiotensin-converting enzyme 2 (Homo sapiens, UniProt Q9BYF1); assay: Binding affinity to angiotensin converting enzyme 2
Sequence of Angiotensin-converting enzyme 2 (Q9BYF1 whole entry): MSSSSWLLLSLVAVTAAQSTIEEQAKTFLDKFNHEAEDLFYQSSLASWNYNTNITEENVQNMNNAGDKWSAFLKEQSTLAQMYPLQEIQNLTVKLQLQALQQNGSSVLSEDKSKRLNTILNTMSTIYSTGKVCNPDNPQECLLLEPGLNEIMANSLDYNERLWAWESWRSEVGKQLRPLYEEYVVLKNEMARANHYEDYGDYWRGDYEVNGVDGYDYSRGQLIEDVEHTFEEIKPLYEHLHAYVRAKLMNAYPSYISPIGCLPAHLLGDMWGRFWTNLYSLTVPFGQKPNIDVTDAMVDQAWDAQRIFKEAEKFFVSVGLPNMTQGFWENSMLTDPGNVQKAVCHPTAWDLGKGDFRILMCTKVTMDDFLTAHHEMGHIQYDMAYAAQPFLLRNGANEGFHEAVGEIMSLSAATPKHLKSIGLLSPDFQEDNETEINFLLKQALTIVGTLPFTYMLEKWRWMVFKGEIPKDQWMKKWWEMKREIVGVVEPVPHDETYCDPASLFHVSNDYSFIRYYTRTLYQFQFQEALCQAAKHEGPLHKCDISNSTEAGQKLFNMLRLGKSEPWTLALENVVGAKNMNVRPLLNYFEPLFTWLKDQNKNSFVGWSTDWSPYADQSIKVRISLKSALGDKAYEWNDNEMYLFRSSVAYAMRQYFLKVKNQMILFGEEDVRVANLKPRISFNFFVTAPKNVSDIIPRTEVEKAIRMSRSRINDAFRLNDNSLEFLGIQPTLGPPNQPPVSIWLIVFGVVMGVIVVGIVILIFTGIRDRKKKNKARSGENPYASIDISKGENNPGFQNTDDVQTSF

[7] = Binding affinity to beta-lactamase
[8] = Binding affinity to urease
[9] = target: Coagulation factor VII/tissue factor (Homo sapiens, UniProt P08709); assay: Binding affinity to tissue factor/factor 7a; assay type: protein-complex assay
Sequence of Coagulation factor VII/tissue factor (P08709 61-212 limits assumed): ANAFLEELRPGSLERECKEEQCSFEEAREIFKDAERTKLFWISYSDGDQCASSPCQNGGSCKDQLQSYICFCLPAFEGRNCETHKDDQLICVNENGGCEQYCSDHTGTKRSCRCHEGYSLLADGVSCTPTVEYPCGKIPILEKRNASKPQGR
Sequence of Coagulation factor VII/tissue factor (P08709 213-466 limits assumed): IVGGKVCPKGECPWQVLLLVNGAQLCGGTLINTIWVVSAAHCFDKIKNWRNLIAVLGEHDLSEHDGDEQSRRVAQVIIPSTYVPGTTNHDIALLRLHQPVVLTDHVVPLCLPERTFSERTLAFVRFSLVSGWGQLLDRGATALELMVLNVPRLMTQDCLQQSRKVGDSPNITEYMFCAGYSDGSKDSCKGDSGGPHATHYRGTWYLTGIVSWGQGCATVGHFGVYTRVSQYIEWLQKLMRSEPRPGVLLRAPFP
Sequence of Coagulation factor VII/tissue factor (P13726 33-295 partner limits assumed): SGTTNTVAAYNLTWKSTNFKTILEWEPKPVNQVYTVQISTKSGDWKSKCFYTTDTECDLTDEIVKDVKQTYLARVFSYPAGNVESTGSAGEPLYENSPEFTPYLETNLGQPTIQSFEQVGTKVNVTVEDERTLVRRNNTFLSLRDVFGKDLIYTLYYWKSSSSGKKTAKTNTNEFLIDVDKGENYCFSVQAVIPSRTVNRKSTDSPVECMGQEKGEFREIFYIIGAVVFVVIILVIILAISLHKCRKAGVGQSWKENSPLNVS

[10] = Binding affinity to chymotrypsin

Kd [1]: 2.9 µM
Compound: CC[C@H](C)[C@H](NC(=O)[C@H](CS)NC(=O)[C@H](Cc1ccc(O)cc1)NC(=O)[C@H](C)NC(=O)[C@@H](NC(=O)[C@@H](N)CS)C(C)C)C(=O)N[C@@H](CCC(=O)O)C(=O)N[C@@H](Cc1cnc[nH]1)C(=O)N[C@@H](Cc1cnc[nH]1)C(=O)N[C@@H](CS)C(=O)N[C@@H](Cc1c[nH]c2ccccc12)C(=O)N[C@H](C(=O)N[C@@H](CS)C(=O)O)[C@@H](C)O (H-CVAYCIEHHCWTC-OH)

Ki [2]: 30 µM
Compound: CC(C)C[C@H](NC(=O)[C@H](CO)NC(=O)[C@H](Cc1ccc(O)cc1)NC(=O)[C@H](CS)NC(=O)[C@H](CS)NC(=O)[C@@H](N)CCCCN)C(=O)O (H-KCCYSL-OH)

metabolised at 24 h [3]: 90% | inhibition (Plasma kallikrein): Active | Stability [4]: Unstable
Compound: CC(C)C[C@@H]1NC(=O)[C@H](C)NC(=O)[C@H](CCC(=O)O)NC(=O)[C@H](CC(=O)O)NC(=O)[C@H](C)NC(=O)[C@@H]2CCCN2C(=O)[C@@H]2CSCc3cc(cc(c3)CSC[C@@H](C(=O)NCC(N)=O)NC1=O)CSC[C@H](NC(=O)[C@H](C)N)C(=O)N[C@@H](CO)C(=O)N[C@@H](CC(=O)O)C(=O)N[C@@H](CCCNC(=N)N)C(=O)N[C@@H](Cc1ccccc1)C(=O)N[C@@H](CCCNC(=N)N)C(=O)N[C@@H](CC(N)=O)C(=O)N2 (H-ACSDRFRNCPADEALCG-NH2; linker 2-9-16 via TBMB)

Ki [5]: 0.2 µM
Compound: CC(C)C[C@H](NC(=O)[C@H](Cc1ccccc1)NC(=O)[C@H](Cc1c[nH]c2ccccc12)NC(=O)[C@H](CCC(N)=O)NC(=O)[C@H](CC(C)C)NC(=O)[C@H](CC(C)C)NC(=O)[C@H](CCCN=C(N)N)NC(=O)[C@H](CC(C)C)NC(=O)[C@@H](N)CS)C(=O)N[C@@H](Cc1c[nH]c2ccccc12)C(=O)N[C@@H](C)C(=O)N[C@@H](CS)C(=O)O (H-CLRLLQWFLWAC-OH)

IC50 (Kallikrein-2): 3.4 µM
Compound: H-SRFKVWWAAF-OH

Ki [6]: 0.0028 µM
Compound: CC(C)C[C@H](NC(=O)[C@@H]1CCCN1C(=O)[C@H](CO)NC(=O)[C@H](CS)NC(=O)[C@H](Cc1cnc[nH]1)NC(=O)[C@H](CO)NC(=O)[C@H](Cc1ccc(O)cc1)NC(=O)[C@@H](CC(=O)O)NC(=O)CN)C(=O)N[C@@H](CCCNC(=N)N)C(=O)N[C@@H](Cc1ccc(O)cc1)C(=O)N[C@@H](Cc1ccc(O)cc1)C(=O)N1CCC[C@H]1C(=O)N[C@@H](Cc1c[nH]c2ccccc12)C(=O)N[C@@H](Cc1c[nH]c2ccccc12)C(=O)N[C@@H](CCCCN)C(=O)N[C@@H](CS)C(=O)N[C@H](C(=O)N[C@@H](Cc1ccc(O)cc1)C(=O)N1CCC[C@H]1C(=O)N[C@@H](CC(=O)O)C(=O)N1CCC[C@H]1C(=O)O)[C@@H](C)O

IC50 [7]: 9 µM
Compound: CC(C)[C@H](NC(=O)[C@@H](N)CS)C(=O)N[C@@H](Cc1cnc[nH]1)C(=O)N[C@@H](CO)C(=O)N1CCC[C@H]1C(=O)N[C@@H](CC(N)=O)C(=O)N[C@@H](CCCNC(=N)N)C(=O)N[C@@H](CCC(=O)O)C(=O)N[C@@H](CS)C(=O)O (H-CVHSPNREC-OH)

Compound: H-YDFYWW-OH
IC50 [8]: 30 µM

IC50 [9]: 0.0015 µM
Compound: CC(C)C[C@H](NC(=O)[C@@H](NC(=O)[C@H](CCC(=O)O)NC(=O)[C@H](Cc1c[nH]c2ccccc12)NC(=O)[C@H](CCC(=O)O)NC(=O)[C@@H](N)CCC(=O)O)C(C)C)C(=O)N[C@@H](CS)C(=O)N[C@@H](Cc1c[nH]c2ccccc12)C(=O)N[C@H](C(=O)N[C@@H](Cc1c[nH]c2ccccc12)C(=O)N[C@@H](CCC(=O)O)C(=O)N[C@H](C(=O)N[C@@H](CS)C(=O)N[C@@H](CCC(=O)O)C(=O)N[C@@H](CCCN=C(N)N)C(=O)O)[C@@H](C)O)[C@@H](C)O (H-EEWEVLCWTWETCER-OH)

Ki [10]: 1 µM
Compound: N=C(N)NCCC[C@H](NC(=O)[C@H](CS)NC(=O)[C@H](CCCNC(=N)N)NC(=O)[C@H](Cc1c[nH]c2ccccc12)NC(=O)[C@H](CO)NC(=O)[C@H](Cc1ccccc1)NC(=O)[C@H](CS)NC(=O)[C@@H](N)CS)C(=O)N[C@@H](CS)C(=O)O (H-CCFSWRCRC-OH)
